{"source": "the EternaBench riboswitch data", "tested_on": "MS2 coat protein", "test": "apparent Kd, MS2 coat protein; higher = weaker binding; RNA-MaP array", "outline": "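Apparent Kd was taken as the median of binding curves fitted cluster by cluster. The designed RNAs were made by transcription of sequenced DNA templates on an Illumina sequencing chip and exposed to fluorescently labeled MS2 coat protein (1.5 nM to 3 μM) at room temperature, with or without input ligand, for 0.8–1.5 h at the lowest and 10–20 min at the highest concentrations. Any design measured on fewer than 10 clusters was left out.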", "key": {"[1]": {"conditions": "designed as: ON switch for flavin mononucleotide, no ligand"}, "[2]": {"conditions": "ligand present: flavin mononucleotide, designed as: ON switch for flavin mononucleotide"}, "[3]": {"conditions": "designed as: OFF switch for flavin mononucleotide, no ligand"}, "[4]": {"conditions": "ligand present: flavin mononucleotide, designed as: OFF switch for flavin mononucleotide"}}, "data": [{"sequence": "UGUUGCAGCCACAUGAGGAUCACCCAUGUGCUCAGGAUCGUUGAGGAUAUCGAGGUAGGGUCAGCCGAGAAGGCAAGGGUCGCG", "values": [{"measurement": "apparent Kd", "setting": "[1]", "result": 10.5, "unit": "nM"}, {"measurement": "apparent Kd", "setting": "[2]", "result": 8.64, "unit": "nM"}]}, {"sequence": "UUGUGGUAGGCGCAUACUCAUUUAUACAAGCGAGGACCGGUACGGCCGCCACUCGGAAUAAAACAUGAGGAUCACCCAUGUACCG", "values": [{"measurement": "apparent Kd", "setting": "designed as: OFF switch for tryptophan, no ligand", "result": 13.7, "unit": "nM"}, {"measurement": "apparent Kd", "setting": "ligand present: tryptophan, designed as: OFF switch for tryptophan", "result": 19.1, "unit": "nM"}]}, {"sequence": "ACCGGACAUGAGGAUCACCCAUGUCUUGCAUAGGUAGGAUAUGAAUCAAGGACUUGAUCAUCAGAAGGACCCAGGC", "values": [{"measurement": "apparent Kd", "setting": "[1]", "result": 8.44, "unit": "nM"}, {"measurement": "apparent Kd", "setting": "[2]", "result": 7.13, "unit": "nM"}]}, {"sequence": "AUCAGUCUAGAAGGAUAUCAGCCCGAAGCCGAGUGAGAAGGUCUAGACAUGAGGAUCACCCAUGUCACAGCAACUAUCAAGAAC", "values": [{"measurement": "apparent Kd", "setting": "[3]", "result": 9.74, "unit": "nM"}, {"measurement": "apparent Kd", "setting": "[4]", "result": 19.1, "unit": "nM"}]}, {"sequence": "UGGAACAGUGUAAGGAUAUGGUACAAAAUAAACUCCCAGAAGGUACAUGAGGAUCACCCAUGUUAAUAAGACAA", "values": [{"measurement": "apparent Kd", "setting": "[3]", "result": 13.7, "unit": "nM"}, {"measurement": "apparent Kd", "setting": "[4]", "result": 13.6, "unit": "nM"}]}, {"sequence": "CACAACGGUAGUUAGGAUAUCCAUAUGCGUACAUGAGGAUCACCCAUGUAAUUACAGAAAUGAUAGGAGAAGGAACGCAUCCGAAA", "values": [{"measurement": "apparent Kd", "setting": "[1]", "result": 33.3, "unit": "nM"}, {"measurement": "apparent Kd", "setting": "[2]", "result": 21, "unit": "nM"}]}, {"sequence": "ACCUAGAGAUAGAAGGUUUAUAUGACCCUACAUGAGGAUCACCCAUGUUGUGGUAUUAUUCGUGAAAAGGAUAUAUCCCGUGAC", "values": [{"measurement": "apparent Kd", "setting": "[1]", "result": 7.6, "unit": "nM"}, {"measurement": "apparent Kd", "setting": "[2]", "result": 7.52, "unit": "nM"}]}, {"sequence": "GCGGGUUACCCAGAAUGAGAAACAUGAGGAUCACCCAUGUAGAAGGAUAUAGAGUCUUGGUCUGCCUAGAAGGUCUAUAAUUGA", "values": [{"measurement": "apparent Kd", "setting": "[3]", "result": 20.5, "unit": "nM"}, {"measurement": "apparent Kd", "setting": "[4]", "result": 19.9, "unit": "nM"}]}, {"sequence": "AUUCCAAUAGGAUAUACAUGAGGAUCACCCAUGUGAUGAGCCCGUAAGACAGACGUCAGUAGAAGGAUUAGGAA", "values": [{"measurement": "apparent Kd", "setting": "[3]", "result": 24.5, "unit": "nM"}, {"measurement": "apparent Kd", "setting": "[4]", "result": 31.7, "unit": "nM"}]}, {"sequence": "CUAACCACAAUAGGAUAUCGGGCUCGUUUCAUUGCUGCAAAACAUGAGGAUCACCCAUGUCCGUCCGAGAAGGAUUGUAAGAAU", "values": [{"measurement": "apparent Kd", "setting": "[1]", "result": 92.1, "unit": "nM"}, {"measurement": "apparent Kd", "setting": "[2]", "result": 14.8, "unit": "nM"}]}, {"sequence": "AAUAGUUCUGGAGGAUAUUGUACAUGAGGAUCACCCAUGUUAUCUACUGCUAUGGUUGACCUGCGCAAGAAGGCCACGUUCCUG", "values": [{"measurement": "apparent Kd", "setting": "[3]", "result": 12.6, "unit": "nM"}, {"measurement": "apparent Kd", "setting": "[4]", "result": 20.5, "unit": "nM"}]}, {"sequence": "CUCCCACUAUCUGAUACCAGAGGAUAAACGUAGACUGGGAACAUGAGGAUCACCCAUGUCCUCCCUUGGCAGCAGGACUUAUCUC", "values": [{"measurement": "apparent Kd", "setting": "designed as: OFF switch for theophylline, no ligand", "result": 21.9, "unit": "nM"}, {"measurement": "apparent Kd", "setting": "ligand present: theophylline, designed as: OFF switch for theophylline", "result": 38.3, "unit": "nM"}]}, {"sequence": "UCAAGCGAAGGAUAUACAUGAGGAUCACCCAUGUUGGCUAGAAUGAAAGACGGAUUAUGUAGAAGGUCGUGUGC", "values": [{"measurement": "apparent Kd", "setting": "[3]", "result": 20.3, "unit": "nM"}, {"measurement": "apparent Kd", "setting": "[4]", "result": 17.6, "unit": "nM"}]}, {"sequence": "UUGAGACAACACCCAACAUGAGGAUCACCCAUGUCACCGAGAGAGGAUAUGCACGAGUAGGUCCAGCAGAAGGCUCUAUGUCAA", "values": [{"measurement": "apparent Kd", "setting": "[1]", "result": 115, "unit": "nM"}, {"measurement": "apparent Kd", "setting": "[2]", "result": 15.9, "unit": "nM"}]}, {"sequence": "GCAUACAGCAAGAAGGUGGCAUCGACUAUGGCCCAAGGAUAUUGCGGUACUACAUGAGGAUCACCCAUGUGUUCAUGAUUAUAG", "values": [{"measurement": "apparent Kd", "setting": "[1]", "result": 35.5, "unit": "nM"}, {"measurement": "apparent Kd", "setting": "[2]", "result": 30.2, "unit": "nM"}]}, {"sequence": "GGUCCGACAACAGGAUAUGUCAUACGCUAAUGAACAGAAGGGUUACAUGAGGAUCACCCAUGUGCUUACACAUGCUCCGGAGCA", "values": [{"measurement": "apparent Kd", "setting": "[1]", "result": 10.8, "unit": "nM"}, {"measurement": "apparent Kd", "setting": "[2]", "result": 17.1, "unit": "nM"}]}, {"sequence": "GCAGUAAGAGAGGAUAUGAUGGACGCAAGGGCGUCAGAAGGCUCUACAUGAGGAUCACCCAUGUGAAGUUCAUA", "values": [{"measurement": "apparent Kd", "setting": "[3]", "result": 6.12, "unit": "nM"}, {"measurement": "apparent Kd", "setting": "[4]", "result": 6.52, "unit": "nM"}]}, {"sequence": "CACGCCAGAUCUCAGGAUAUCCCACAUCAAACAUGAGGAUCACCCAUGUGACAUAUAUAGAACAUGGAGAAGGGAGCACAUGCGGC", "values": [{"measurement": "apparent Kd", "setting": "[1]", "result": 209, "unit": "nM"}, {"measurement": "apparent Kd", "setting": "[2]", "result": 113, "unit": "nM"}]}, {"sequence": "CCAAGCAUAAUAGAUACCAGUCGUAUACCUCCAACAUGAGGAUCACCCAUGUGCUCAGUUGACCCUUGGCAGCUAUGCCUAUAGA", "values": [{"measurement": "apparent Kd", "setting": "designed as: ON switch for theophylline, no ligand", "result": 39.6, "unit": "nM"}, {"measurement": "apparent Kd", "setting": "ligand present: theophylline, designed as: ON switch for theophylline", "result": 25.8, "unit": "nM"}]}, {"sequence": "GAUAAGGAAGGAUAUACAAAGGAACAAAUACACAUUCUAAAACAUGAGGAUCACCCAUGUAGAAGGACCAACAA", "values": [{"measurement": "apparent Kd", "setting": "[3]", "result": 6.97, "unit": "nM"}, {"measurement": "apparent Kd", "setting": "[4]", "result": 6.83, "unit": "nM"}]}, {"sequence": "GGGUGACAUGAGGAUCACCCAUGUCAGGAUAUGGACUCGAAAUUAGGUAUGAAUCACGCCAGAAGGGACCGGGC", "values": [{"measurement": "apparent Kd", "setting": "[3]", "result": 55, "unit": "nM"}, {"measurement": "apparent Kd", "setting": "[4]", "result": 44, "unit": "nM"}]}, {"sequence": "CAUUAAACAGCAGGAUAUACUAGUGUGAUACUGGUAGAAGGGCUCCUCACCCACAUGAGGAUCACCCAUGUGACAUCUACCUUA", "values": [{"measurement": "apparent Kd", "setting": "[1]", "result": 314, "unit": "nM"}, {"measurement": "apparent Kd", "setting": "[2]", "result": 146, "unit": "nM"}]}, {"sequence": "AAGCGCAAAGGAUAUAGCCGAUCCAACAUGAGGAUCACCCAUGUGACUUCCGACAUCAAGCUAGAAGGUUGAUGCA", "values": [{"measurement": "apparent Kd", "setting": "[3]", "result": 47.6, "unit": "nM"}, {"measurement": "apparent Kd", "setting": "[4]", "result": 41, "unit": "nM"}]}]}
